STAT1 activator = STAT1 signaling activation. NIH 3T3 STAT1-luciferase reporter, IFN-gamma, luminescence; 100% = IFN-gamma alone, no compound. activation (% of control), % at 5.5 µM. 200,000 compounds, 2.6% hits;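 active = activation above the screen-wide mean activation plus 3 SD, cut at about 130% in these data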;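 note: raw ratio to IFN-gamma control signal so 100% means no change and 0% no light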
STAT1 inh = inhibitors of IFN-gamma induced STAT1 signaling | AID 920 | NIH 3T3 STAT1-luciferase reporter, luminescence | 200,000 compounds, 0.35% hits | inhibition, % at 5.5 µM;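 active = inhibition above a set limit, the mean inhibition across all tested compounds plus 3 SD, cut at about 34% in these data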;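 note: 0% = IFN-gamma with DMSO and 100% = IFN-gamma with 300 µM nifuroxazide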
FLuc inhib CS = counter-screen for luciferase assay inhibitors: firefly luciferase inhibition. P08659. ATPLite firefly luciferase biochemical luminescence, 10 min. inhibition, % at 10 µM. 200,000 compounds, 1.5% hits;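 active = inhibition above about 50% when tested at 10 µM, limit read from the data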
Target sequence (P08659 whole entry, looked up): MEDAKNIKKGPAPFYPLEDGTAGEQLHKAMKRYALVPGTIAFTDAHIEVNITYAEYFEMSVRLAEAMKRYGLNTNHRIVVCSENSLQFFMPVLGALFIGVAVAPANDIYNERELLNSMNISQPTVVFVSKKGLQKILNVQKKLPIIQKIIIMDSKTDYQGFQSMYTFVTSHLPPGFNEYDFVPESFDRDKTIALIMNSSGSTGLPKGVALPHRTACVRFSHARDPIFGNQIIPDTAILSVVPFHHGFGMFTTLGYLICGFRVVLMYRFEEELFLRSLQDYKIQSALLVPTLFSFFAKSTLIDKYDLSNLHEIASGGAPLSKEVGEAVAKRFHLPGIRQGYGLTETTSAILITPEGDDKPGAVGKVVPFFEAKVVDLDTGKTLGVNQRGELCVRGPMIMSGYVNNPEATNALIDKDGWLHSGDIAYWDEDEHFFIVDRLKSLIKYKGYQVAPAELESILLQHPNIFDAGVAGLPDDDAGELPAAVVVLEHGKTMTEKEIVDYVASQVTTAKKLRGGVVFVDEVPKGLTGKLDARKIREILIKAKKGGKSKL
STAT3 inh = inhibitors of IL-6 induced STAT3 signaling | U3A cells, IL-6 STAT3-luciferase reporter, luminescence; host cell line lacks STAT1 | inhibition, % at 5.5 µM | 190,000 compounds, 0.89% hits | AID 862;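 active = inhibition above the mean inhibition across all screened compounds plus 3 SD, cut at about 44% in these data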;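 note: 0% = DMSO only wells and 100% = 100 µM nifuroxazide control wells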
FLuc act counter = affects firefly luciferase, flagging false hits in luciferase stimulation screens; AID 1027; 200,000 tested, under 10 active; activation factor at 10 µM; ATPlite luciferase biochemical, luminescence, 10 min; 0 = ATP-free wells, 1 = DMSO control; P08659;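 active = luciferase activation factor, scaled between plate controls, of at least 2 with compound at 10 µM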
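Material: luciferase plus luciferin reagent, cell-free. Medium: PBS buffer for ATP. Also added: ATP substrate, dispensed from a 10.24 µM working solution in PBS. Doses: test compounds dosed from 2 mM stocks in 100% DMSO. Incubation: 10 min post-reagent at room temperature. Technique: light output (luminescence). Read-out basis: luminescence gain marking luciferase activators.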
STAT3 activator = increases IL-6 driven STAT3 reporter signal | activation (% of control), % at 5.6 µM | AID 871 | 190,000 compounds, 0.91% hits | U3A cells, IL-6 STAT3-luciferase reporter, luminescence; 100% = signal with IL-6 EC80 alone;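 active = activation above the screen-wide mean of compound activation plus 3 SD, cut at about 130% in these data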;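 note: 0% = background luminescence of wells with medium and substrate only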
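Material: human U3A cells carrying STAT3-luciferase construct. Measured by: reporter luminescence signal. Timing: compound 1 h, then IL-6 6 h at 37 °C.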
STAT1 activ conf = STAT1 activation, confirmation assay | activation (% of control), % at 5.7 µM | 1,200 compounds, 97% hits | shares compounds with STAT1 activator | AID 1262 | NIH 3T3 STAT1-luciferase reporter, IFN-gamma potentiation, luminescence; 100% = IFN-gamma EC80 alone, no compound;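 active = activation above a set limit carried over from the earlier primary STAT1 screen, cut at about 140% in these data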;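 note: simple ratio to median IFN-gamma plus DMSO wells so 0% means no light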
NFkB act STAT1ct = counter-screen for STAT1 activators: NF-kappaB activation; shares compounds with STAT1 activator; HEK293T NF-kB luciferase reporter, TNF-alpha stimulated, luminescence; 100% = TNF-alpha with vehicle only; activation (% of control), % at 5.7 µM; 1,200 compounds, 43% hits; AID 1306;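 active = activation above the mean of solvent-only control wells plus 3 SD, set per campaign, cut at about 130% in these data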;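 note: TNF-alpha given at a submaximal dose yielding about 80% of full reporter signal; values are well signal over median control so 100% means no change and 0% no light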
STAT3 act STAT1c = counter-screen for STAT1 activators: human STAT3 activation. activation (% of control), % at 5.7 µM. shares compounds with STAT1 activator. 1,200 compounds, 46% hits. U3A cells STAT3-luciferase reporter, IL-6, luminescence; cells lack STAT1; 100 = IL-6 alone, no compound effect;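 active = activation above the solvent-only control well mean plus 3 SD, set per plate batch, cut at about 110% in these data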;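 note: 0% = no luminescence and 100% = median IL-6 plus DMSO wells; higher means more STAT3 reporter activation so hits are non-selective activators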
* hit, by the source's call; / = not tested or not shown. This is a sample that favours compounds with a hit; in the whole collection about 4.9% have one here.

SMILES	STAT1 activator	STAT1 inh	FLuc inhib CS	STAT3 inh	FLuc act counter	STAT3 activator	STAT1 activ conf	NFkB act STAT1ct	STAT3 act STAT1c
CC(=O)N1N=C(c2ccc(C)cc2)OC1c1ccc(C(C)C)cc1 (stereo not given)	166*	-73	0	-37	1	133	217*	146*	146*
Cc1ccc(S(=O)(=O)Nc2nc3ccccc3s2)cc1	96	5	-6	-6	1.1	103	/	/	/
CC(C)(C)NC(=O)NC(=O)COc1ccc(Br)cc1Br	196*	-106	23	-7	0.8	104	243*	130	114*
CC(C)(C)c1ccc(NC(=O)Nc2ccc(F)cc2)cc1	176*	-79	36	11	0.6	92	213*	138*	126*
CCO[C@H]1OC(C(=O)N2CCN(Cc3ccc4c(c3)OCO4)CC2)=C[C@@H](c2ccc(C(F)(F)F)cc2)[C@@H]1CCCO	98	3	-5	/	1.1	/	/	/	/
COc1ccc(/C=C2\OC(=O)c3c(OC)cccc32)cc1OC	169*	-77	50*	5	0.5	103	209*	139*	112*
CC12CN3CCN(CC(C3)/C1=N\NC(=O)Nc1cccc(Cl)c1)C2	112	-14	0	-8	1	109	/	/	/
CCn1c(C)nc2cc(C(=O)OC(C(F)(F)C(F)F)C(F)(F)C(F)F)ccc21	182*	-90	2	-3	1	108	182*	120	115*
COc1ccc(/C=N/NC(=O)CSCC(=O)Nc2ccccc2)cc1OC	107	-8	1	-6	1	105	/	/	/
COc1ccc(C(=O)Nc2cc(Cl)ccc2OC(=O)c2ccc(OC)cc2)cc1	96	4	-1	2	1	103	/	/	/
CC(C)(C)NC(=O)NC(=O)COC(=O)COc1ccc(Cl)cc1Cl	105	-5	-2	-1	1	105	/	/	/
CCCCNc1ncnc2c1cnn2-c1ccc(Cl)cc1	158*	-61	17	-14	0.8	111	249*	140*	106
CCOc1ccc2nc(NC(=S)N(C)C)sc2c1	183*	-84	18	37	0.8	69	293*	134*	103
COc1cccc(OC)c1C(=O)OCC(=O)Nc1cccnc1Cl	98	2	1	-3	1	106	/	/	/
Cc1c(-c2ccc(F)cc2)[n+](=O)c2c(n1[O-])CCCCC2	99	1	-9	-5	1.1	109	/	/	/
CC(=O)c1ccc(NC(=O)c2noc3c2CCCCC3)cc1	151*	-55	8	16	0.9	90	223*	129	102
COc1cc(OC)nc(-n2ncc(Br)c(Br)c2=O)n1	240*	-160	-6	14	1.1	88	273*	87	95
C/C(=N\NC(=O)c1ccc(Br)cc1)c1ccccc1	159*	-64	50	24	0.5	82	195*	128	110
CCOc1ccc(NC(=O)c2ccco2)c([N+](=O)[O-])c1	164*	-72	30	2	0.7	99	191*	136*	110
CCOc1ccccc1-c1nc(-c2ccc(C)nc2OC)no1	153*	-58	16	8	0.8	95	167*	133	114*
CN(c1ccc(O)cc1)c1nc(-c2ccccc2)cs1	186*	-97	41	-8	0.6	104	238*	114	120*
COC(=O)CSc1nc2cc(C)ccc2cc1C#N	156*	-62	-1	8	1	95	224*	142*	106
Cc1ccccc1NC(=O)c1csc2c1CCCC2	117	-19	18	19	0.8	93	/	/	/
